We go through 99 molecules from ChEMBL document CHEMBL4513216, “Probing the Open Global Health Chemical Diversity Library for Multistage-Active Starting Points for Next-Generation Antimalarials” (ACS Infect Dis, 2020).

The data set in a line: Toxicity liver stage against HepG2, at 10uM. The format is cell-based. The arrangement: test concentration 10 uM, cell line HepG2-A16-CD81EGFP. The conditions noted are these: human, HepG2-A16-CD81EGFP cells; read-out: INHIBITION
Summed up: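 Uninfected HepG2-A16-CD81EGFP cells, 3 × 10^3 per well, 1536-well, plated on prespotted compound at 10 μM final, parasite-free screening media added to match infected plates; puromycin 10 μM positive, DMSO 0.5% negative; run in parallel with 48 h PbLuc assay at 37 °C, 5% CO2; viability by CellTiter-Glo luminescence, normalized to controls.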
Turning to `N#Cc1c2n(c3c(=O)[nH]cnc13)CCCC2`, the cytotoxicity at 10 µM was 2.45%. As to `CC(=O)N1CCC(NC2(Cc3cc(CN(C)C)on3)COC2)CC1`, the cytotoxicity at 10 µM is -1.38%. Regarding `CN(C)C(CNS(=O)(=O)c1cc(F)ccc1F)c1cccn1C` (centres undefined), the cytotoxicity at 10 µM amounted to 1.33%. The value for `O=C(c1cnccn1)N1CC(S(=O)(=O)c2ccc(Cl)cc2)C1` was -2.3%; that for `CCN1C[C@@H]2CN(S(=O)(=O)c3cccs3)C[C@@H]2C1=O` was -2.42%. The value for `CCN(C)C(=O)c1cc(-c2cn(C(C)C)cn2)n2ccccc12` was -1.16%; that for `CN1C(=O)CC2(CCNCC2)c2ccccc21` was -3.92%. The value for `COCC(=O)N1CCC2(CC1)CC(N1CCOCC1)c1ccc(C)cc12` (centres undefined) was -116%; that for `CN1CCC2(Cc3ccccc3NC2=O)C1` (centres undefined) was 9.82%. For the molecule `CCN1CCc2onc(CNc3ncccn3)c2C1`, the cytotoxicity at 10 µM amounted to 0.927%. The value for `CSCC[C@H](NC(=O)Cn1ccc2c(Cl)cccc21)C(=O)O` was 4.18%. On to `O=C(c1cn(-c2cc(N3CCOCC3)ncn2)cn1)N1CCSCC1`, for which the cytotoxicity at 10 µM is -18.3%.

With `Cc1cccc(CS(=O)(=O)NCC(O)Cc2ccccc2)c1` (centres undefined), the cytotoxicity at 10 µM is -19.5%. The value for `CCC(CO)NC(=O)c1ccc2ccc(N(C)CC3CC3)n2c1` (centres undefined) was 4.82%; that for `Cc1cccc(CN2C[C@@H]3CCCO[C@@H]3[C@H](NS(C)(=O)=O)C2)n1` was -8.06%. The value for `Nc1nnnn1NCc1ccccc1C(F)(F)F` was 5.56%; that for `COCCCNC(=O)c1cc(C(C)C)nc(N2CCCC2)n1` was 6.5%. Turning to `CC(=O)NCc1ccc(-c2ccccc2C(=O)O)cn1`, the cytotoxicity at 10 µM turned out to be 1%.

Regarding `CCN(CC)S(=O)(=O)N1C[C@@H](O)[C@H](Oc2cccc(F)c2)C1`, the cytotoxicity at 10 µM was determined as 9.73%. As for `Cc1ccc(CC2COCCN(S(C)(=O)=O)C2)nc1` (centres undefined), the cytotoxicity at 10 µM is -0.56%.

In the case of `COc1cccc(-c2ccnc(C3CCNCC3)c2)c1`, the cytotoxicity at 10 µM is 56.4%. The value for `Cc1c(C(=O)N2CCC2)nnn1-c1ccc2ncccc2c1` was -2.29%; that for `Cc1nc(CSCCC(=O)Nc2cccc(N3CCNC3=O)c2)cs1` was 5.31%; that for `CC1CS(=O)(=O)CCN1CCCc1ccc(Cl)cc1` (centres undefined) was 9.28%.

For `CC(C)Oc1cccc(CN(C)C(=O)Cc2ccon2)c1`, the cytotoxicity at 10 µM was -2.09%. Regarding `CCc1ccc(C(NC(=O)CCS(C)(=O)=O)C(C)(C)C)o1` (centres undefined), the cytotoxicity at 10 µM is -3.58%. Turning to `CCSCCC(C)NC(=O)Nc1cccn(C)c1=O` (centres undefined), the cytotoxicity at 10 µM is -2.19%. In the case of `Cc1nc2cc(F)cc(C(=O)N3CCN(CCO)CC3)c2nc1C`, the cytotoxicity at 10 µM is -3.31%. On to `Cc1nc(CN2CCc3ccc(S(N)(=O)=O)cc32)oc1C`, for which the cytotoxicity at 10 µM came to 2.63%. The figure for `NC(=O)Nc1cccc(CNC(=O)CCCc2ccccc2)c1` is -10.1%; for `O=C1CCCN1CCN1CCCC(c2ccn[nH]2)C1` (centres undefined) it is -16.7%; for `Cc1nc(CN2CCCN(Cc3nc4ccccc4o3)CC2)no1` it is 12.3%. As for `O=C(NCCOc1ccc(Cl)cn1)Nc1cccnc1`, the cytotoxicity at 10 µM was -2.3%. The value for `CSc1ccc(NC(=O)NCc2nncn2C2CC2)cc1F` was 0%; that for `CCCNC(=O)NCc1ccccc1NS(=O)(=O)c1ccccc1` was 10.3%. The figure for `COCc1ccccc1C(=O)N1CCN(C2=NCC(C)(C)S2)CC1` is 6.11%; for `CC(C)CNC(=O)CC1OCCc2ccsc21` (centres undefined) it is -3.49%. The value for `O=C(CC1CCCO1)Nc1cccc(N2CCN(CC3CC3)CC2)c1` (centres undefined) was -0.699%; that for `COc1ccc(CN(C)C(=O)NC(C)c2nncn2C)cc1F` (centres undefined) was -2.85%; that for `CC(C)C(C(=O)N1CCN(Cc2ccccn2)CC1)n1cncn1` (centres undefined) was -14.5%. As for `COCCCN1CCC(NC(=O)C2CC2)CC1`, the cytotoxicity at 10 µM was -5.02%. The value for `CC(C)CNC(=O)CNC(=O)NC(C)COc1ccccc1F` (centres undefined) was -0.956%; that for `CCS(=O)(=O)NCCCNc1cc(N2CCCC2CO)ncn1` (centres undefined) was 2.2%; that for `CC(C)Cn1cc(NCc2cscn2)cn1` was 3.86%. For the molecule `CC(C)C(C)(O)CNc1cccc(F)c1C#N` (centres undefined), the cytotoxicity at 10 µM was -8.87%. The value for `Cc1noc(C2CCCN(CC(=O)N3CCNC(=O)C3)C2)n1` (centres undefined) was -13%. Regarding `CC(C)n1ccc(=O)nc1SC1CCN(c2ccccc2F)C1=O` (centres undefined), the cytotoxicity at 10 µM was found to be 11.8%. The value for `COc1ccc(N(Cc2ccco2)C(=O)COC(C)C)cc1F` was -1.63%; that for `O=C(c1cc[nH]n1)N(Cc1ccc(F)cc1)CC1CC1` was -10.8%. For the molecule `CCN(CC)C(=O)COc1ccnc2cc(OC)ccc12`, the cytotoxicity at 10 µM is -2.17%. The figure for `O=C(c1ccc(F)cc1F)N1CCN(C(=O)C2CCCCC2)CC1` is -0.876%; for `OCCn1nnnc1Cc1ccc(Br)cc1` it is 1.54%; for `CNS(=O)(=O)CCCN1CCCN(Cc2ccccc2)CC1C` (centres undefined) it is 9.77%. The value for `COc1cccc2c1CCN(C(=O)NCCc1nccn1C)C2` was 2.38%; that for `Cc1cc(C)c(C(=O)N2CCN(c3ncccc3C#N)CC2)c(=O)[nH]1` was -3.28%; that for `CCN(CC)c1ncccc1CNC(=O)c1cnn(CC)c1` was -8.2%.

In the case of `CCCOCCN1CCN(c2ncnc3[nH]ccc23)CC1`, the cytotoxicity at 10 µM is -6.67%. Regarding `C=Cc1cccc(CN(Cc2cnn(C)c2)C2CC2)c1`, the cytotoxicity at 10 µM was 3%. The value for `Cn1ncc2c(N3CCN4CCCCC4C3)nc(C3CCCC3)nc21` (centres undefined) was -139%. The figure for `CCC1(C(=O)O)CCCN(CCOCc2ccccc2)C1` (centres undefined) is 7.33%; for `CCNc1ncc(CN(Cc2ccccc2)CC(C)CO)cn1` (centres undefined) it is 6.33%. In the case of `COCC(=O)N(Cc1cccnc1)CC1CCN(C2CCCC2)CC1`, the cytotoxicity at 10 µM was 1.49%. For `CCc1nc(N2CCN(Cc3ncccc3C)CC2)c2cnn(C)c2n1`, the cytotoxicity at 10 µM is -6.46%.

Turning to `O=C(O)[C@@H]1CN(C(=O)CCN2CCCCC2)C[C@H]1c1ccccc1`, the cytotoxicity at 10 µM amounted to 1.25%.

Consider `CCCn1cc(-c2cc(-c3ccoc3)c(C#N)c(N)n2)c(C)n1`, for which the cytotoxicity at 10 µM came to 5.48%.

On to `Cc1cc2nc(-c3ccccc3)cc(NCC3CCS(=O)(=O)C3)n2n1` (centres undefined), for which the cytotoxicity at 10 µM turned out to be 1.38%. On to `COc1cccc(OC)c1C(=O)N1C[C@@H](CN(C)C)[C@@H](CO)C1`, for which the cytotoxicity at 10 µM was -4.51%. The value for `CC1=NOC(C(=O)N2CCC(O)(c3ccc4nc(C)ccc4c3)CC2)C1` (centres undefined) was 2.12%. As for `CCOc1cccc(C(C(=O)O)N(C)Cc2cc(C)no2)c1` (centres undefined), the cytotoxicity at 10 µM is 4.64%. With `Cc1cc(N2CCOC(C(F)(F)F)C2)nc(-c2ccccc2)n1` (centres undefined), the cytotoxicity at 10 µM is -1.23%. The figure for `Cc1cccc(C(=O)N2CCC(Cc3cnc4[nH]ccc4c3)CC2)n1` is 12.2%; for `Cc1csc(CNC(=O)N2CCCC(c3nncn3C)C2)n1` (centres undefined) it is -18.3%; for `CN(Cc1cnn(C)c1)C(=O)NCCc1ccc2c(c1)OCO2` it is -12.4%. With `Cc1cccc(CN2CCN(C(=O)c3cc(C4CC4)[nH]n3)CC2)c1`, the cytotoxicity at 10 µM was -5.38%. The value for `Cc1ccc(NC2CCN(C(=O)CCNc3ncccn3)CC2)nn1` was -7.69%. The value for `CCn1ccnc1CN1CCCN(C(=O)c2ccnc(C)n2)CC1` was -12.2%; that for `CC(NC(=O)NCCCc1n[nH]c(N)c1C#N)c1ccc(F)c(F)c1` (centres undefined) was -10.2%.

Turning to `Cc1ncc(CN2CCOC(CNc3cccnn3)C2)s1` (centres undefined), the cytotoxicity at 10 µM was -19.8%.

In the case of `CN(Cc1noc(C2CC2)n1)C1CCN(CCS(C)(=O)=O)C1` (centres undefined), the cytotoxicity at 10 µM was -14.9%. The value for `CCN1CCN(c2ccc(CNC(=O)c3sccc3C)cn2)CC1` was -17.8%; that for `O=C(c1cnc(-c2ncccn2)s1)N1CCCC1Cn1cccn1` (centres undefined) was -5.97%. The figure for `Cc1ccccc1OCCCC(=O)NC(C)c1nnc2n1CCC2` (centres undefined) is -11.5%; for `Cc1nnc(NC(=O)CN2CCCC2c2c(C)nn(C)c2C)s1` (centres undefined) it is -14.1%; for `COc1ccccc1CC(=O)N1CCCC(c2cc(C)[nH]n2)C1` (centres undefined) it is -21%.

Consider `CCn1cc(NC(=O)NCCc2ccc3c(c2)OCO3)cn1`, for which the cytotoxicity at 10 µM is 2.04%. Regarding `COc1ncccc1C(=O)N1CCCC1c1c(C)nn(C)c1Cl` (centres undefined), the cytotoxicity at 10 µM is -9.35%. Regarding `Cc1cc(C(=O)N2CCCC(n3cncn3)C2)on1` (centres undefined), the cytotoxicity at 10 µM is -22.5%. Turning to `NC(=O)C1CCCN1c1cc(N2CCc3ccccc3C2)ncn1` (centres undefined), the cytotoxicity at 10 µM was -0.918%. Turning to `CC(NC(=O)NCc1cccc(N2CCCC2=O)c1)c1ccccc1` (centres undefined), the cytotoxicity at 10 µM is 4.52%. The value for `CCc1cnc(N2CC[C@H]3[C@@H]2CCC(=O)N3c2cccnc2)nc1` was 10.4%; that for `CC(C)N1CCC2(C=C(C(=O)NC3CC3)c3ccccc32)CC1` was 1.29%. The value for `CC(C)Nc1nc(O)cc(C2CC(=O)N(Cc3ccccn3)C2)n1` (centres undefined) was -16.9%; that for `CCOC1COC2(CCN(Cc3ccc(F)cc3)CC2)C1` (centres undefined) was -0.508%. The value for `O=C(c1ccc(F)cc1)N1CCC2(CC1)CC(N1CCOCC1)C2` was -7.52%; that for `Cc1ccc(N[C@@H]2CN(Cc3cc(C)on3)C[C@@H]3CCCO[C@@H]32)nn1` was -0.113%. `CC[C@@H]1N(Cc2ccc(C)s2)CCC[C@]12CCC(=O)N2C`: the cytotoxicity at 10 µM turned out to be 4.94%. The value for `Cc1occc1C(=O)Nc1cccc(C(=O)OCC2CCCN2)c1` (centres undefined) was -2.09%; that for `CC1CCN(C(=O)[C@@H]2C[C@@H]3CCN(CC4CCOCC4)C[C@@H]3O2)CC1` was 7.13%; that for `CCCNc1c(NC(=O)NCCOC)c(=O)oc2ccccc12` was -6.23%.
